Experimental findings from ChEMBL document CHEMBL1138229, “Novel cyano- and amidino-substituted derivatives of styryl-2-benzimidazoles and benzimidazo[1,2-a]quinolines. Synthesis, photochemical synthesis, DNA binding, and antitumor evaluation, part 3” (J Med Chem, 2007) are described below.

For test [1], the system named is SW-620. In words: Cell cycle arrest in human SW620 cells assessed as accumulation at G2/M phase after 24 hrs at 5 uM. It is filed as functional. Put shortly: (§1)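 Cells seeded at 2 × 10^5 per well and incubated overnight before compound at 5 × 10^-6 M. After 24, 48 or 72 h, attached and floating cells were pooled, PBS-washed and fixed in 70% ethanol. RNase A (0.1 µg/µl, 37 °C, 15 min), then propidium iodide 1 µg/mL; flow cytometry of 20 000 events. Results given as percent of cells per phase; significance at p < 0.05.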

A further test is filed under the species Homo sapiens. In words: Inhibition of Topoisomerase 2-mediated pRYG DNA relaxation activity. The method in brief: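 Supercoiled pRYG plasmid with 8 units purified topo II in assay buffer. Test compound or etoposide added as 2 µL of a 1 mM stock per 20 µL reaction. Incubation 37 °C for 30 min; stopped with SDS, then proteinase K (50 µg/mL, 37 °C, 15 min). Gel electrophoresis, post-stained with ethidium bromide 0.5 µg/mL, UV imaging of supercoiled-to-relaxed conversion.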

For test [2], the system named is HeLa. Briefly: Antitumor activity against human HeLa cells after 72 hrs by MTT assay. It is filed as functional, cell-based. Put shortly: (§2)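 Cells from ATCC grown as monolayers in DMEM with 10% FBS, 2 mM L-glutamine, penicillin/streptomycin, 5% CO2, 37 °C. Seeded on day 0 at 1 × 10^4/mL (2 × 10^4/mL for MCF-7). Five 10-fold dilutions (10^-8 to 10^-4 mol/L) added, then 72 h exposure. MTT read at 570 nm; percent growth vs time-zero and untreated controls. IC50 by linear regression; quadruplicates, three experiments.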
For orientation: Formazan colour is commonly taken as a measure of viable cells.

Test [3] has as its system SW-620. Briefly: Cell cycle arrest in human SW620 cells assessed as accumulation at G2/M phase after 48 hrs at 5 uM. The format is functional. The method in brief: as §1
Test [4] concerns SW-620. Briefly: Cell cycle arrest in human SW620 cells assessed as accumulation at G1/G0 phase after 48 hrs at 5 uM. It is filed as functional. The method in brief: as §1
In test [5] the test system is SW-620. In words: Cell cycle arrest in human SW620 cells assessed as accumulation at G1/G0 phase after 72 hrs at 5 uM. It is filed as functional. The method in brief:
as §1

For another test, the system named is MIA PaCa-2. Briefly: Antitumor activity against human MiaPaCa2 cells after 72 hrs by MTT assay. It is filed as functional, cell-based. The settings on record: MIA PaCa-2, 72 h. Put shortly: as §2
For test [6], the system named is SW-620. In words: Cell cycle arrest in human SW620 cells assessed as accumulation at S phase after 24 hrs at 5 uM. The format is functional. Put shortly:
as §1

Test [7] in a line: Antiproliferative activity against human […] fibroblast after 72 hrs by MTT assay. The format is functional. The method in brief: as §2
Another test relates to DNA. In words: Binding affinity to calf thymus DNA by thermal melting temperature assay. It is filed as nucleic-acid assay. The conditions noted are these: Bos taurus. The method in brief: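 ct-DNA (as phosphate concentration) in sodium cacodylate buffer pH 7.0, I = 0.05 mol dm-3. Compound/polynucleotide ratio r = 0.3. Absorbance at 260 nm followed against temperature, ligand absorbance subtracted. Tm taken as transition midpoint by first derivative or tangent method. ΔTm = Tm(complex) − Tm(free DNA), averaged over at least two runs, error ±0.5 °C.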

Test [8] has as its system SW-620. Briefly: Cell cycle arrest in human SW620 cells assessed as accumulation at Sub G1 phase after 72 hrs at 5 uM. The format is functional. Put shortly: as §1
Test [9] deals with SW-620. Briefly: Cell cycle arrest in human SW620 cells assessed as accumulation at S phase after 48 hrs at 5 uM. It is filed as functional. Put shortly:
as §1

A further test concerns HEp-2. In words: Antitumor activity against human Hep2 cells after 72 hrs by MTT assay. It is filed as functional, cell-based. The settings on record: HEp-2, 72 h. Put shortly: as §2
For test [10], the system named is SW-620. Briefly: Cell cycle arrest in human SW620 cells assessed as accumulation at S phase after 72 hrs at 5 uM. It is filed as functional. The method in brief: as §1
Test [11] has as its system SW-620. Briefly: Cell cycle arrest in human SW620 cells assessed as accumulation at Sub G1 phase after 48 hrs at 5 uM. It is filed as functional. The method in brief:
as §1

Test [12] deals with SW-620. In words: Antitumor activity against human SW620 cells after 72 hrs by MTT assay. The format is functional, cell-based. The settings on record: SW-620, 72 h. The method in brief:
as §2

In test [13] the test system is SW-620. In words: Cell cycle arrest in human SW620 cells assessed as accumulation at G1/G0 phase after 24 hrs at 5 uM. It is filed as functional. Put shortly:
as §1

Another test relates to MCF7. Briefly: Antitumor activity against human MCF7 cells after 72 hrs by MTT assay. The conditions noted are these: MCF7, 72 h. It is filed as functional, cell-based. Put shortly: as §2
The subject of test [14] is SW-620. In words: Cell cycle arrest in human SW620 cells assessed as accumulation at G2/M phase after 72 hrs at 5 uM. The format is functional. The method in brief:
as §1

For test [15], the system named is SW-620. In words: Cell cycle arrest in human SW620 cells assessed as accumulation at Sub G1 phase after 24 hrs at 5 uM. It is filed as functional. The method in brief:
as §1

The subject of test [16] is HeLa. In words: Cell cycle arrest in human HeLa cells assessed as accumulation at G2/M phase after 48 hrs at 5 uM. It is filed as functional. Put shortly:
as §1

Test [17] has as its system HeLa. Briefly: Cell cycle arrest in human HeLa cells assessed as accumulation at S phase after 72 hrs at 5 uM. It is filed as functional. Put shortly: as §1
Test [18] deals with HeLa. Briefly: Cell cycle arrest in human HeLa cells assessed as accumulation at Sub G1 phase after 72 hrs at 5 uM. It is filed as functional. The method in brief:
as §1

Test [19] concerns HeLa. Briefly: Cell cycle arrest in human HeLa cells assessed as accumulation at G2/M phase after 24 hrs at 5 uM. The format is functional. The method in brief: as §1
For test [20], the system named is HeLa. Briefly: Cell cycle arrest in human HeLa cells assessed as accumulation at G0/G1 phase after 24 hrs at 5 uM. The format is functional. Put shortly:
as §1

Test [21] relates to HeLa. Briefly: Cell cycle arrest in human HeLa cells assessed as accumulation at Sub G1 phase after 24 hrs at 5 uM. It is filed as functional. The method in brief: as §1
Test [22] deals with HeLa. Briefly: Cell cycle arrest in human HeLa cells assessed as accumulation at G0/G1 phase after 72 hrs at 5 uM. The format is functional. The method in brief: as §1
Test [23] has as its system HeLa. Briefly: Cell cycle arrest in human HeLa cells assessed as accumulation at Sub G1 phase after 48 hrs at 5 uM. It is filed as functional. The method in brief: as §1
The test system of test [24] is HeLa. In words: Cell cycle arrest in human HeLa cells assessed as accumulation at G2/M phase after 72 hrs at 5 uM. The format is functional. Put shortly:
as §1

The test system of test [25] is HeLa. Briefly: Cell cycle arrest in human HeLa cells assessed as accumulation at S phase after 48 hrs at 5 uM. It is filed as functional. The method in brief: as §1
Test [26] relates to HeLa. In words: Cell cycle arrest in human HeLa cells assessed as accumulation at S phase after 24 hrs at 5 uM. The format is functional. The method in brief:
as §1

For test [27], the system named is HeLa. In words: Cell cycle arrest in human HeLa cells assessed as accumulation at G0/G1 phase after 48 hrs at 5 uM. It is filed as functional. The method in brief: as §1

The structures appear in SMILES notation. Calls of active or inactive are those of the source. The rule behind the calls is not given here.

Usually IC50 stands for the concentration that inhibits the measured activity by half. As a reminder, the ΔTm is the change in melting temperature against a reference sample. As to `C(=C/c1nc2ccc(C3=NCCN3)cc2[nH]1)/c1ccccc1.Cl`, the Activity in the test with SW-620 [1] amounted to 19%; in the test with SW-620 [3] it was 15%; in the test with SW-620 [4], 46%; in the test with SW-620 [5], 49%; in the test with SW-620 [6], 45%; in the test on SW-620 [8], 0.8%. For the same compound, the Activity was 39% in the test on SW-620 [9]; 30% in the test with SW-620 [10]; 1% in the test with SW-620 [11]; 36% with SW-620 [13]; 21% in the test with SW-620 [14]; 0.5% with SW-620 [15]. Further, the result in the test listed under Homo sapiens was Active. Further, the 50% inhibitory concentration (IC50) in the test with HeLa [2] came to 35000 nM; with MIA PaCa-2 it was 25000 nM; in test [7], 99000 nM; with HEp-2 it was 27000 nM; in the test with SW-620 [12], 45000 nM; in the test with MCF7, 17000 nM. In the test with DNA, the ΔTm was determined as 1 °C.

As for `Cl.N=C(NN1CCOCC1)c1ccc2nc3ccc4ccccc4n3c2c1`, the Activity is on record as 27% in the test on HeLa [16]; 39% in the test with HeLa [17]; 2% in the test with HeLa [18]; 34% in the test with HeLa [19]; 36% with HeLa [20]; 3% in the test with HeLa [21]. In addition, the Activity in the test on HeLa [22] stood at 25%; in the test with HeLa [23], 2%; in the test with HeLa [24] it was 35%; in the test on HeLa [25], 37%; in the test on HeLa [26], 30%; in the test with HeLa [27] it was 36%. In addition, the IC50 with HeLa [2] is 3000 nM; in the test on MIA PaCa-2 it was 2000 nM; in [7] it was 4000 nM; in the test with HEp-2 it was 2000 nM; in the test on SW-620 [12] it was 2000 nM; in the test on MCF7, 4000 nM. For the same compound, the ΔTm in the test on DNA came to 3.2 °C.

As for `Cl.c1ccc2c(c1)ccc1nc3ccc(C4=NCCN4)cc3n12`, the Activity is given as 49% in the test on SW-620 [1]; 32% in the test on HeLa [16]; 32% in the test on HeLa [17]; 3% in the test with HeLa [18]; 26% with HeLa [19]; 49% in the test with SW-620 [3]. Besides, the Activity is 25% in the test on SW-620 [4]; 32% in the test with HeLa [20]; 2% with HeLa [21]; 30% in the test with SW-620 [5]; 28% with HeLa [22]; 39% in the test with SW-620 [6]. The Activity in the test with SW-620 [8] was 13%; in the test with SW-620 [9], 26%; in the test with SW-620 [10] it was 17%; in the test with SW-620 [11], 12%; in the test with HeLa [23], 2%; in the test on SW-620 [13], 12%. The Activity in the test on SW-620 [14] is 54%; in the test on HeLa [24], 40%; in the test on SW-620 [15] it was 3%; in the test with HeLa [25] it was 36%; in the test on HeLa [26], 42%; in the test with HeLa [27], 34%. Further, in the test filed under Homo sapiens, the outcome was Active. Besides, the IC50 in the test on HeLa [2] was determined as 2000 nM; with MIA PaCa-2, 1000 nM; in [7], 2000 nM; with HEp-2 it was 2000 nM; with SW-620 [12], 400 nM; in the test with MCF7 it was 2000 nM. In addition, the ΔTm with DNA is 4.9 °C.
